The source of these data is ChEMBL document CHEMBL4251704, “Discovery of Pyridopyrimidinones as Potent and Orally Active Dual Inhibitors of PI3K/mTOR” (ACS Med Chem Lett, 2018).

pIC50: −log10 of the molar value.

Series [1] deals with T1, Phosphatidylinositol 4,5-bisphosphate 3-kinase catalytic subunit alpha isoform (Homo sapiens, UniProt P42336). In words: Inhibition of PI3Kalpha in human MCF7 cells assessed as reduction in AKT phosphorylation at 1 uM after 2 hrs by ELISA relative to control. It counts as cell-based.
T1 sequence (P42336 whole entry, canonical isoform): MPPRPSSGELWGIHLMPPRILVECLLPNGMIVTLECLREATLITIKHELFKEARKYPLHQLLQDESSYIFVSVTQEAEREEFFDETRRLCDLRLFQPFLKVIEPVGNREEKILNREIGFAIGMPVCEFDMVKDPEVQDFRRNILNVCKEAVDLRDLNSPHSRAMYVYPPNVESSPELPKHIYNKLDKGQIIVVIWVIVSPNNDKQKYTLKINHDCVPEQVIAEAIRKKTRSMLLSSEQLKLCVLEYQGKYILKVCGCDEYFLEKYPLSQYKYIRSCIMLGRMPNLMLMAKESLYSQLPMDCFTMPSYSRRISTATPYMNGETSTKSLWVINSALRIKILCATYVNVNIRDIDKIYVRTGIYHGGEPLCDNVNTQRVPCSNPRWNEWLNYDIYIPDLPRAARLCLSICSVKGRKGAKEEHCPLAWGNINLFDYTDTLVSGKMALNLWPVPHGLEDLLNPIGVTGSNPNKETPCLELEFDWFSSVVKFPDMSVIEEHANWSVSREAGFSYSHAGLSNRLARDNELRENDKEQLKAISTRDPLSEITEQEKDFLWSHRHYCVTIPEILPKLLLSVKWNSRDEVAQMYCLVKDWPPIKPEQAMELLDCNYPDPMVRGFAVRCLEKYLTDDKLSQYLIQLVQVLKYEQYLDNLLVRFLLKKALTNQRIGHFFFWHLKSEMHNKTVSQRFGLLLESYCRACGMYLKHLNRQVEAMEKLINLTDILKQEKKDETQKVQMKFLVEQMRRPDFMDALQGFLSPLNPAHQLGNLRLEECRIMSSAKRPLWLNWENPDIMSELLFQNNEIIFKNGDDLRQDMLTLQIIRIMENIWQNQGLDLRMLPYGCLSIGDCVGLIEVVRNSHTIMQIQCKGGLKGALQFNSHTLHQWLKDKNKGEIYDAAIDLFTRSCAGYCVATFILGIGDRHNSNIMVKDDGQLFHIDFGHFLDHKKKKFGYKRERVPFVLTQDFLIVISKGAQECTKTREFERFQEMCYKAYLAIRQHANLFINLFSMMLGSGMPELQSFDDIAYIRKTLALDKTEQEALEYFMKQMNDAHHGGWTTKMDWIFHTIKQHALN
The nature of series [2]: Oral bioavailability in mouse at 3 mg/kg. The class given is ADME, organism-based. The settings on record: in vivo. An outline of the steps: (§1)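 Single oral dose of 3 mg/kg to mice, given in 10% DMSO/65% PEG400/25% H2O or in 10% DMSO/80% PEG400/10% H2O depending on the compound. Plasma exposure was measured.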
Series [3] is described as follows: AUC (0 to last) in mouse at 1 mg/kg, iv. The class given is ADME, organism-based. The arrangement: dose 1 mg/kg, time 0 - last, route intravenous. The settings on record: in vivo. The gist of the method: (§2)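 Mice were dosed intravenously at 1 mg/kg. The vehicle was either 10% DMSO/65% PEG400/25% H2O or 10% DMSO/80% PEG400/10% H2O, depending on the compound.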

A short description of series [4]: Protein binding in rat plasma. It counts as ADME, cell-free.
Series [5] is described as follows: Cmax in mouse at 3 mg/kg, po. It counts as ADME, organism-based. Further details: dose 3 mg/kg, route oral. The settings on record: in vivo. The gist of the method: as §1
The nature of series [6]: Protein binding in human plasma. It counts as ADME, cell-free.
Series [7] can be described thus: Clearance in mouse at 1 mg/kg, iv. The class given is ADME, organism-based. The settings on record: in vivo. The gist of the method:
as §2

The nature of series [8]: Half life in mouse at 1 mg/kg, iv. The class given is ADME, organism-based. As to conditions: in vivo. The gist of the method:
as §2

A short description of series [9]: AUC (0 to last) in mouse at 3 mg/kg, po. As to conditions: in vivo. It counts as ADME, organism-based. The arrangement: dose 3 mg/kg, time 0 - last, route oral. The gist of the method:
as §1

Series [10] can be described thus: Tmax in mouse at 3 mg/kg, po. It counts as ADME, organism-based. The settings on record: in vivo. The gist of the method:
as §1

The nature of series [11]: Volume of distribution at steady state in mouse at 1 mg/kg, iv. The class given is ADME, organism-based. The settings on record: in vivo, read-out: Vdss. An outline of the steps: as §2
Series [12] has as its target T2, Serine/threonine-protein kinase mTOR (Homo sapiens, UniProt P42345). In words: Inhibition of mTOR (unknown origin) using ULight-4E-BP1(Thr37/46) peptide as substrate measured after 2 hrs by HTRF assay.
Series [13] addresses T1, Phosphatidylinositol 4,5-bisphosphate 3-kinase catalytic subunit alpha isoform. In words: Inhibition of PI3Kalpha (unknown origin) using PIP2 as substrate measured after 30 mins by HTRF assay.
The target of series [14] is T2, Serine/threonine-protein kinase mTOR. In words: Inhibition of mTOR in human MCF7 cells assessed as reduction in P70S6K phosphorylation after 4 hrs by […] assay. It counts as cell-based. The gist of the method:
(§3)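 MCF-7 cells were incubated with compound for 4 h. Phosphorylation of Akt at S473 and of p70s6k at T389 was read by […], and IC50 was derived.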

The nature of series [15]: Protein binding in mouse plasma. The class given is ADME, cell-free.
Series [16] concerns the target T1, Phosphatidylinositol 4,5-bisphosphate 3-kinase catalytic subunit alpha isoform. In words: Inhibition of PI3Kalpha in human MCF7 cells assessed as reduction in AKT phosphorylation after 4 hrs by ADP-Glo assay. It counts as cell-based. The gist of the method: as §3
In series [17] the target is Phosphatidylinositol 4,5-bisphosphate 3-kinase catalytic subunit gamma isoform (Homo sapiens, UniProt P48736). In words: Inhibition of human PI3K p120gamma using phosphatidylinositol 4,5-bisphosphate as substrate after 30 mins by HTRF assay.
Chain of Phosphatidylinositol 4,5-bisphosphate 3-kinase catalytic subunit gamma isoform (P48736 whole entry, canonical isoform): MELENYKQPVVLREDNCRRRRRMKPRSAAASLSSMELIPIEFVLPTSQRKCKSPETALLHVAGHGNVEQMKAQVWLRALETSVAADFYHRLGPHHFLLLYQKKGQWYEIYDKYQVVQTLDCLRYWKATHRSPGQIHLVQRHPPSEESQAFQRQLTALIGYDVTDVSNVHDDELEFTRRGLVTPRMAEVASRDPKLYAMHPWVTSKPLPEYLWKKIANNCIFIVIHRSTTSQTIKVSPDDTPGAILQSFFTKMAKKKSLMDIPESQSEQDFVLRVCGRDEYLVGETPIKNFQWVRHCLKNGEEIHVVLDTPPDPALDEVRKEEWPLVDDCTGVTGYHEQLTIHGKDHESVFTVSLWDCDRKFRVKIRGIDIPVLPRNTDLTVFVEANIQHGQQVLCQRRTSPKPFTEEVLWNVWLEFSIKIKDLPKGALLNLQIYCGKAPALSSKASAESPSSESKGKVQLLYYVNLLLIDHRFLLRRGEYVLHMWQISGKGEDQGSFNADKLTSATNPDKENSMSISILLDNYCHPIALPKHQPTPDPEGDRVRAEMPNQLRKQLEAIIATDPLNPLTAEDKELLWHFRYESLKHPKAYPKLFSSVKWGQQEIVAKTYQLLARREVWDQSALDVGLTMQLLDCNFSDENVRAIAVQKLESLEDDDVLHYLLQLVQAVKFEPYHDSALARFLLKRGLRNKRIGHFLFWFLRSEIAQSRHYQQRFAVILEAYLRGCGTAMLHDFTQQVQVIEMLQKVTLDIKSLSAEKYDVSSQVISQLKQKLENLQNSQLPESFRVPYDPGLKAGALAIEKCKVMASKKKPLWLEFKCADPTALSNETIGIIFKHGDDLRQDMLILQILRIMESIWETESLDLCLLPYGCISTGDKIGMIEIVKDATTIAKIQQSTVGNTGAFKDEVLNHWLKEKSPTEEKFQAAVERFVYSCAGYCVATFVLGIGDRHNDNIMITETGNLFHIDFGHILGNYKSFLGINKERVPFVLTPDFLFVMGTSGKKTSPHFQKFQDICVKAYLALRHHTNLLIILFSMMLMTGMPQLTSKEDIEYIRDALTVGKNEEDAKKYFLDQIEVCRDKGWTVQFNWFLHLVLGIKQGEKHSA
For series [18], the target named is PI3-kinase p110-delta/p85-alpha (Homo sapiens, UniProt O00329). In words: Inhibition of human PI3K p110delta/p85alpha using phosphatidylinositol 4,5-bisphosphate as substrate after 30 mins by HTRF assay. The class given is protein-complex assay.
Chain of PI3-kinase p110-delta/p85-alpha (P27986 whole entry): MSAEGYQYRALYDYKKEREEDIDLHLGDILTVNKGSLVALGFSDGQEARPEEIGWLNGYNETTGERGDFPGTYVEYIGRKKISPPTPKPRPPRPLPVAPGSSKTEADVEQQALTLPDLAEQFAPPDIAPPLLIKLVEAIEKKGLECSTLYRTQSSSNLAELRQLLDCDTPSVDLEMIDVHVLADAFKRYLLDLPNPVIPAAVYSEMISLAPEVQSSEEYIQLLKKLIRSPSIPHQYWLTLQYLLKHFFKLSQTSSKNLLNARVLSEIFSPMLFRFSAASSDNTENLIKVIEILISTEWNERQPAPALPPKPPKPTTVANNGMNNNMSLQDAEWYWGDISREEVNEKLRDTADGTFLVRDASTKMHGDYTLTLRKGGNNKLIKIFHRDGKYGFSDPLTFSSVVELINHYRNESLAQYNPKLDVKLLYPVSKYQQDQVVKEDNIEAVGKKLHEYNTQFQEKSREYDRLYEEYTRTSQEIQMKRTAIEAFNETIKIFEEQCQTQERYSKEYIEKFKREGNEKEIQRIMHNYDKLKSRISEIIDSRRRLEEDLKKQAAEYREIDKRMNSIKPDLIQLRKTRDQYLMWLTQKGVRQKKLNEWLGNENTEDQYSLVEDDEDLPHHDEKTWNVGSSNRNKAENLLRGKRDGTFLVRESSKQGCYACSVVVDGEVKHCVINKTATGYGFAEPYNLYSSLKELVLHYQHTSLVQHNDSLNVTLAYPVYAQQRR
Chain of PI3-kinase p110-delta/p85-alpha (O00329 whole entry): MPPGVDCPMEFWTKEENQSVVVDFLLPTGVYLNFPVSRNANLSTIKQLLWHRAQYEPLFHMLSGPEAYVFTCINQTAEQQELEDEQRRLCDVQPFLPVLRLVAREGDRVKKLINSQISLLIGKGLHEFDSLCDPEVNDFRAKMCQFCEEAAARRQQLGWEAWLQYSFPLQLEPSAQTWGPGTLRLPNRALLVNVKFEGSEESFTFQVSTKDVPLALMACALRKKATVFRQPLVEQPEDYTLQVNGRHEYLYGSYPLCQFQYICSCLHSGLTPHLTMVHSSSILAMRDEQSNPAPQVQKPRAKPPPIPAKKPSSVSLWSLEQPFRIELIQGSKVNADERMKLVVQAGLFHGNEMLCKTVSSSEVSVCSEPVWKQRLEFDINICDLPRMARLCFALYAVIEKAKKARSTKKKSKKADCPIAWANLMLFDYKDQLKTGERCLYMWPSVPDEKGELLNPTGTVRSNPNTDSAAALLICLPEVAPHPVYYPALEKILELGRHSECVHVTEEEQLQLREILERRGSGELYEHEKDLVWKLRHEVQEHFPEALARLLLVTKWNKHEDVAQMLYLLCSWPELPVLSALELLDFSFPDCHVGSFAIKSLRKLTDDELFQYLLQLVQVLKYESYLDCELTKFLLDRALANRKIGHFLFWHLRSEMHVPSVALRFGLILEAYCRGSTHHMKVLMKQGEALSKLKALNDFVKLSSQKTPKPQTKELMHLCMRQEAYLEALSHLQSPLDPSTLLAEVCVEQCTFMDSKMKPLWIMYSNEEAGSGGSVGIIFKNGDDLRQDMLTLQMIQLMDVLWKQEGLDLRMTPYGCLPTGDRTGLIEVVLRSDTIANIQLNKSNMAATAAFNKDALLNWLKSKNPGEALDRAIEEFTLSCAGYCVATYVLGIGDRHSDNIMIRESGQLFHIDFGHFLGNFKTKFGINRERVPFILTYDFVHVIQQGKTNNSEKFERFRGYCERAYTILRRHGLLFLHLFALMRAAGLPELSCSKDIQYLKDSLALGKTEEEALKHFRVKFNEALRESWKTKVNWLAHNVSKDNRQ
A further series relates to PC-3M. In words: Antitumor activity against human PC3M cells xenografted in Balb/c mouse assessed as tumor growth inhibition administered orally once daily for 21 days measured twice a week during compound dosing. It counts as functional, cell-based. An outline of the steps: (§4)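 Nude mice bearing PC-3M tumors received 1, 3 or 10 mg/kg by oral gavage once daily for 21 days, with 10 mice per group.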

The next series concerns Mus musculus. In words: Toxicity in Balb/c mouse xenografted with human PC3M cells assessed as body weight loss at 1 to 10 mg/kg, po administered once daily for 21 days measured daily during compound dosing. The class given is organism-based. As to conditions: in vivo, 504 h. An outline of the steps:
as §4

A further series has as its target PI3K p110 beta/p85 alpha (Homo sapiens, UniProt P42338). In words: Inhibition of human PI3K p110beta/p85alpha using phosphatidylinositol 4,5-bisphosphate as substrate after 30 mins by HTRF assay. It counts as protein-complex assay.

Chain of PI3K p110 beta/p85 alpha (P27986 whole entry): as the sequence (P27986 whole entry) above
Chain of PI3K p110 beta/p85 alpha (P42338 whole entry): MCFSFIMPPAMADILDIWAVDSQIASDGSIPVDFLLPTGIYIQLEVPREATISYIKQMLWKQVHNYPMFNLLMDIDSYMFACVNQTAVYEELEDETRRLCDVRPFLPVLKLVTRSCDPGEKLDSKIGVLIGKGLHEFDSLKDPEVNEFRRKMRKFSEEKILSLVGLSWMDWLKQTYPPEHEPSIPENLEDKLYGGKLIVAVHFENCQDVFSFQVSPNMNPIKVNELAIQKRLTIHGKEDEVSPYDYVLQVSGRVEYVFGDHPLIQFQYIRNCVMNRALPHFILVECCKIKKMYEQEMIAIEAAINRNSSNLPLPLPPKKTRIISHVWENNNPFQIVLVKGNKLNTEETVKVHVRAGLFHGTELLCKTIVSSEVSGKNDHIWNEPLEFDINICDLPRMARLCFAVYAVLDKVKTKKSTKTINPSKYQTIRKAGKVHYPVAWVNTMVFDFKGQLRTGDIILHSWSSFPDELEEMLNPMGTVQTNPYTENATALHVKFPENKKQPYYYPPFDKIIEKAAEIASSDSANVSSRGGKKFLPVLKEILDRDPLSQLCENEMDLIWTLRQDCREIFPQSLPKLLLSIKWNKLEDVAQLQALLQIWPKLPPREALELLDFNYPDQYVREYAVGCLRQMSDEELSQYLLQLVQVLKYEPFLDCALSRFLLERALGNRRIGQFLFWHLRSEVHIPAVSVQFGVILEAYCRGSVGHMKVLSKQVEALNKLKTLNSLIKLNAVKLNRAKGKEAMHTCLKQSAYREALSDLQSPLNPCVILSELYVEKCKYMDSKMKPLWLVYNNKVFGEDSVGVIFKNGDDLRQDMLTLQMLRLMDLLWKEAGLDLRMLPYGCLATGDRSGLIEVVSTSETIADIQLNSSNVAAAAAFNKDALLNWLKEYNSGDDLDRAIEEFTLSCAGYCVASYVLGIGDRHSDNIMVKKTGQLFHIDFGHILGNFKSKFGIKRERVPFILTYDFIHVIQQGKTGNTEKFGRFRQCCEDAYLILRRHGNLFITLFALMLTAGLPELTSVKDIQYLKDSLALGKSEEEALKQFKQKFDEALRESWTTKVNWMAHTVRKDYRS

Regarding `COc1ncc(-c2cc3c(N4CCNC(=O)C4)ncnc3cn2)cc1NS(=O)(=O)c1ccc(F)cc1F`, the inhibition in series [1] stood at 50%.
Consider `COc1ncc(-c2ccc3nccc(=O)n3c2)cc1NS(=O)(=O)c1ccc(F)cc1F`, for which the bioavailability in series [2] came out at 139%. The inhibition in series [1] is 98%. The figures for the area under the curve AUC(0-t) in series [3] and in series [9] were 3280 ng·h/mL and 13800 ng·h/mL, respectively. Moreover, the results for the fraction unbound in series [4], in series [6] and in series [15] were 0.008, 0.005 and 0.019, respectively. The molecule also displayed a Cmax in series [5] of 4080 ng/mL. In addition, the clearance in [7] was 5.15 mL/min/kg. For the same molecule, the half-life in series [8] was 1 h. In addition, the Tmax in series [10] stood at 0.333 h. The Vd in series [11] was determined as 0.443 L/kg. The pIC50 was 7.72 in [12], 8.51 in series [13], 7.18 in series [14] and 7.80 in series [16].
For the molecule `CCOc1cnc2ccc(-c3cnc(OC)c(NS(=O)(=O)c4ccc(F)cc4F)c3)cn2c1=O`, the inhibition in [1] is 76%.
For the molecule `COc1ncc(-c2ccc3nccc(=O)n3c2)cc1NS(=O)(=O)c1ccc(C(F)(F)F)cc1`, the inhibition in series [1] is 94%. For the same molecule, the negative logarithm of the IC50 (pIC50) is 6.79 in series [14] and 7.31 in series [16].
For the molecule `COc1ncc(-c2cn3c(=O)ccnc3cn2)cc1NS(=O)(=O)c1ccc(F)cc1F`, the inhibition in series [1] worked out at 29%.
`COc1ncc(-c2ccc3nccc(=O)n3c2)cc1NS(=O)(=O)C1CC1`: the inhibition in series [1] is 76%.
As to `COc1ncc(-c2ccc3nccc(=O)n3n2)cc1NS(=O)(=O)c1ccc(F)cc1F`, the inhibition in series [1] was found to be 63%.
Consider `COc1ncc(-c2ccc3ncc(Cl)c(=O)n3c2)cc1NS(=O)(=O)c1ccc(F)cc1F`, for which the negative logarithm of the IC50 (pIC50) is 9.00 in series [17]; 7.80 in [18]; 7.47 on PI3K p110 beta/p85 alpha; 8.33 in [12]; 8.47 in series [13]; 7.05 in [14]. Moreover, in series [16], the pIC50 is 7.94. Besides, in series [2], the bioavailability worked out at 108%. Also, the inhibition in series [1] is 93%. The TGI result with PC-3M is “Dose-dependent effect”. Moreover, the figures for the AUC(0-t) in series [3] and in [9] were 11900 ng·h/mL and 38600 ng·h/mL, respectively. In addition, the Activity entry with Mus musculus is listed as “Non-Toxic”. The values for the free fraction (fraction unbound) in [4], in series [6] and in [15] were < 0.01, < 0.01 and 0.005, respectively. Moreover, the maximum concentration (Cmax) in [5] was 5450 ng/mL. In [7], this molecule yielded a clearance of 1.4 mL/min/kg. Also, in series [8], the half-life was 3 h. Moreover, the Tmax in [10] came to 2.67 h. The Vd in [11] amounted to 0.472 L/kg.
For the molecule `CCS(=O)(=O)Nc1cc(-c2ccc3nccc(=O)n3c2)cnc1OC`, the inhibition in series [1] was 53%.
On the same count and under the same terms, the result for `Cc1ncc(-c2ccc3nccc(=O)n3c2)cc1NS(=O)(=O)c1ccc(F)cc1` reads 85%.
For the molecule `O=c1ccnc2ccc(-c3cnc(Cl)c(NS(=O)(=O)c4ccc(F)cc4F)c3)cn12`, in series [1], the inhibition was 92%. Besides, the values for the pIC50 in [14] and in series [16] were < 6.40 and 7.48, respectively.
The matching figures for `O=c1ccnc2ccc(-c3cnc(Cl)c(NS(=O)(=O)c4ccccc4F)c3)cn12`: 91%, < 6.40 and 7.46.
Consider `COc1ncc(-c2ccc3nccc(=O)n3c2)cc1NS(=O)(=O)c1ccccc1`, for which the inhibition in [1] was found to be 95%. Further, the figures for the negative-log IC50 (pIC50) in [14] and in series [16] were 6.70 and 7.01, respectively.
For the molecule `COc1ncc(-c2ccc3nccc(=O)n3c2)cc1NS(=O)(=O)c1ccc(C#N)cc1`, the inhibition in series [1] turned out to be 94%. Moreover, the negative logarithm of the IC50 (pIC50) in series [14] is 6.61; in series [16], 7.24.
Take `COc1ccc(S(=O)(=O)Nc2cc(-c3ccc4nccc(=O)n4c3)cnc2OC)cc1`: the inhibition in [1] was determined as 95%. In addition, the results for the pIC50 in [14] and in [16] were 6.86 and 7.27, respectively.
Regarding `COc1ncc(-c2ccc3nccc(=O)n3c2)cc1NS(=O)(=O)c1ccccc1C`, the inhibition in [1] came out at 94%. The negative-log IC50 (pIC50) in [14] was 6.81; in series [16], 7.62.
Turning to `COc1ncc(-c2cnc3nccc(-c4cnn(C)c4)c3c2)cc1NS(=O)(=O)c1ccc(F)cc1F`, the inhibition in series [1] is 47%.
Consider `COc1ncc(-c2ccc3nccc(=O)n3c2)cc1NS(=O)(=O)c1ccc(F)cc1`, for which the inhibition in [1] turned out to be 95%. Moreover, the results for the pIC50 in series [14] and in [16] were 6.98 and 7.09, respectively.
For `Cc1ncc(-c2ccc3nccc(=O)n3c2)cc1NS(=O)(=O)c1ccccc1F`, in [1], the inhibition turned out to be 82%.
`COc1ncc(-c2ccc3ncc(C)c(=O)n3c2)cc1NS(=O)(=O)c1ccc(F)cc1F`: in series [1], the inhibition turned out to be 90%. Moreover, the results for the pIC50 in series [14] and in series [16] were 6.92 and 7.55, respectively.
For the molecule `COc1ncc(-c2ccc3nccc(=O)n3c2)cc1NS(=O)(=O)CC(F)(F)F`, in [1], the inhibition was 78%.
Same read-out and setting: the result for `COc1ncc(-c2ccc3nncc(N4CCOCC4)c3c2)cc1NS(=O)(=O)c1ccc(F)cc1F` reads 75%.
Turning to `COc1ncc(-c2ccc3nccc(=O)n3c2)cc1NS(=O)(=O)c1cc(F)ccc1F`, the inhibition in [1] is 96%. The pIC50 was 6.96 in series [14] and 7.35 in series [16].
For `CCOc1ncc(-c2ccc3nccc(=O)n3c2)cc1NS(=O)(=O)c1ccccc1F`, the inhibition in series [1] was 60%.
Consider `COc1ncc(-c2ccc3nccc(=O)n3c2)cc1NS(=O)(=O)c1cccc(F)c1`, for which the inhibition in series [1] amounted to 96%. Moreover, the values for the negative logarithm of the IC50 (pIC50) in series [14] and in series [16] were 7.19 and 7.17, respectively.
Take `Cc1ncc(-c2ccc3nccc(=O)n3c2)cc1NS(=O)(=O)c1ccc(F)cc1F`: the inhibition in series [1] worked out at 81%.
The same measure, in the same setting: the result for `CCc1ncc(-c2ccc3nccc(=O)n3c2)cc1NS(=O)(=O)c1ccc(F)cc1F` reads 86%.
With `COc1ncc(-c2ccc3nccc(=O)n3c2)cc1NS(=O)(=O)c1ccc(Cl)cc1`, the inhibition in series [1] came out at 96%. The values for the negative-log IC50 (pIC50) in series [14] and in series [16] were 6.65 and 7.31, respectively.
Taken in the same sequence, the figures for `COc1ncc(-c2ccc3nccc(=O)n3c2)cc1NS(=O)(=O)c1cc(F)cc(F)c1` were 98%, 7.11 and 7.11.
For `CCc1ncc(-c2ccc3nccc(=O)n3c2)cc1NS(=O)(=O)c1ccccc1F`, in [1], the inhibition was 81%.
Regarding `COc1ncc(-c2ccc3nccc(=O)n3c2)cc1NS(=O)(=O)c1ccccc1F`, the inhibition in series [1] worked out at 94%. Moreover, the pIC50 was < 6.40 in [14] and 6.85 in series [16].
